The target in data set [1] is T1, Melanocortin receptor 4 (Homo sapiens, UniProt P32245). The data set can be described thus: Agonist activity at human MC4 receptor expressed in CHO cells assessed as accumulation of cAMP production. Format: functional, cell-based. The procedure, abridged:
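CHO cells transfected with human MC4R were stimulated by compound and accumulated cAMP was measured by ELISA. Intrinsic activity is expressed relative to α-MSH. Representative experiments were run 2–8 times.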

Data set [2] can be described thus: Drug level in rat brain at 10 mg/kg, po after 4 hrs. Format: ADME, organism-based. Details: dose 10 mg/kg, route oral. The conditions noted are these: read-out: Drug uptake. The procedure, abridged:
(§1)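 Rat pharmacokinetics: single 2.5 mg/kg iv injection and separately 10 mg/kg oral gavage. Plasma CL, Vd, t1/2, AUC, Cmax, Tmax and oral bioavailability were derived. Whole-brain concentration was measured at 1 and 4 h after oral dosing and expressed as a brain/plasma ratio. Values are the average of three animals.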

Data set [3] can be described thus: AUC in rat at 10 mg/kg, po. Type of data set: ADME, organism-based. Details: dose 10 mg/kg, route oral. The following applies: plasma. The procedure, abridged: as §1
The nature of data set [4]: AUC in rat at 2.5 mg/kg, iv. The following applies: plasma. Details: dose 2.5 mg/kg, route intravenous. Format: ADME, organism-based. The procedure, abridged:
as §1

Data set [5] can be described thus: Half life in rat at 2.5 mg/kg, iv. Format: ADME, organism-based. Details: dose 2.5 mg/kg, route intravenous. The following applies: in vivo. In a few lines:
as §1

A short description of data set [6]: Bioavailability in rat at 10 mg/kg, po. Type of data set: ADME, organism-based. The conditions noted are these: in vivo. In a few lines:
as §1

The nature of data set [7]: Distribution coefficient, log D by shake flask method. Type of data set: physicochemical. The following applies: octanol/water. The procedure, abridged:
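log D was measured by the shake-flask method.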

Data set [8] in a line: Ratio of drug level in brain to plasma in rat at 10 mg/kg, po after 4 hrs. Type of data set: ADME, organism-based. Details: dose 10 mg/kg, route oral. The following applies: read-out: BPR. The procedure, abridged: as §1
A short description of data set [9]: Tmax in rat at 10 mg/kg, po. The conditions noted are these: in vivo. Details: dose 10 mg/kg, route oral. Format: ADME, organism-based. In a few lines: as §1
Data set [10] is described as follows: Ratio of drug level in brain to plasma in po dosed DIO rat after 7 days. Format: ADME, organism-based. The following applies: read-out: BPR. In a few lines: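 Chronic study in DIO rats given 3, 10 or 30 mg/kg orally once daily. A satellite group was sampled on day 1 and day 7 for plasma concentration-time profiles and brain/plasma ratio.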
Data set [11] deals with Melanocortin receptor 5 (Homo sapiens, UniProt P33032). The data set can be described thus: Binding affinity to MC5R.
The target in data set [12] is T1, Melanocortin receptor 4. In words: Displacement of [125I]NDP-MSH from human MC4 receptor expressed in HEK293 cells. Format: cell-based. The procedure, abridged:
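HEK293 cells expressing human MC4R, radioligand competition binding with [125I]-NDP-MSH. Ki values are the average of two or more independent measurements.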
(In a radioligand displacement assay an active substance lowers the binding of a labelled ligand.)

Data set [13] can be described thus: Clearance in rat at 2.5 mg/kg, iv. Format: ADME, organism-based. Details: dose 2.5 mg/kg, route intravenous. The following applies: in vivo. The procedure, abridged: as §1
For data set [14], the target named is Melanocortin receptor 3 (Homo sapiens, UniProt P41968). In words: Binding affinity to MC3R.
Data set [15] deals with Caco-2. The data set can be described thus: Ratio of permeability across human Caco-2 cells from basolateral to apical side to apical to basolateral side. Type of data set: ADME, cell-based. On the technique in general: Caco-2 cells form a polarised layer with tight junctions and transporters.
The nature of data set [16]: Volume of distribution in rat in rat at 2.5 mg/kg, iv. Details: dose 2.5 mg/kg, route intravenous. Format: ADME, organism-based. The following applies: in vivo. In a few lines:
as §1

The nature of data set [17]: Cmax in rat at 10 mg/kg, po. Type of data set: ADME, organism-based. Details: dose 10 mg/kg, route oral. The following applies: in vivo. In a few lines: as §1
Data set [18] in a line: Apparent permeability across human Caco-2 cells from apical to basolateral side. Format: ADME, cell-based. The procedure, abridged:
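Caco-2 monolayer permeability, apical-to-basolateral Papp in nm/s. The (b to a)/(a to b) ratio was also determined as an efflux measure.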

T1 sequence (P32245 whole entry): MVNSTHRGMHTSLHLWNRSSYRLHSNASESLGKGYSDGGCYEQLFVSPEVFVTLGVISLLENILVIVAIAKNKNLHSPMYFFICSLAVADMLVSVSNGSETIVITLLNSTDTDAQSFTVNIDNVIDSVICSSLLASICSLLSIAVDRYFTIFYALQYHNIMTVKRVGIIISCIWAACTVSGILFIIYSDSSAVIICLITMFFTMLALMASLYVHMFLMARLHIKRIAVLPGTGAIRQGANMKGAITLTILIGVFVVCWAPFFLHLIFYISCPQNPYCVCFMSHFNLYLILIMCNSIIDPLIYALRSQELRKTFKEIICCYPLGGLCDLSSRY
Melanocortin receptor 3, sequence (P41968 whole entry): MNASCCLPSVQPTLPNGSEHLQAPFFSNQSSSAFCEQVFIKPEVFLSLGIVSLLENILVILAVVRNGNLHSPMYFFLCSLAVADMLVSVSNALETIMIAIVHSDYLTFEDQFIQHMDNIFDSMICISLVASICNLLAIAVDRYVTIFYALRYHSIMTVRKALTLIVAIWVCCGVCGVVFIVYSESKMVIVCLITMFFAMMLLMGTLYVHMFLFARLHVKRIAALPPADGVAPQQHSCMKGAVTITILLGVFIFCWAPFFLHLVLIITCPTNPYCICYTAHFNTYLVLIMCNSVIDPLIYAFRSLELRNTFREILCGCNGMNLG
Melanocortin receptor 5, sequence (P33032 whole entry): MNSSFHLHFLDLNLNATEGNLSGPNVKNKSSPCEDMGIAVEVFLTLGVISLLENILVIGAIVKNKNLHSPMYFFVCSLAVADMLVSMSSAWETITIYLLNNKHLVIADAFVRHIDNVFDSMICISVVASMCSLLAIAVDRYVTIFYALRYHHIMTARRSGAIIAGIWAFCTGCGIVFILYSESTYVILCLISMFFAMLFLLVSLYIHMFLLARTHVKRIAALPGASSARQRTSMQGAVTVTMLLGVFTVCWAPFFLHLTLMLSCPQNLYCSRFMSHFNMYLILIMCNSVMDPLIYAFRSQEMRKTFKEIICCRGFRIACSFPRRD

A word on the EC50: it is the concentration that produces a half-maximal response. For orientation: AUC means concentration integrated over time. What is called half-life is the time in which the quantity being followed falls by half. Lower therefore signals fast loss. The term bioavailability denotes the share of a dose that reaches the circulation, judged against a reference dose that is usually intravenous. Read a high bioavailability as much systemic uptake. By logD is commonly meant lipophilicity at a set pH, counting ionised and neutral species. Low readings indicate lower lipophilicity, high ones higher lipophilicity. As usually defined, the Tmax is the time at which the peak concentration occurs. Usually Ki stands for a measure of affinity in units of concentration, obtained from inhibition or displacement. Lower therefore signals a stronger hold on the target. Usually clearance stands for the volume of plasma or blood freed of the substance per unit of time. A word on the Vd: it is the apparent volume that relates the amount in the body to the concentration in plasma or blood. Lower therefore signals confinement near the circulation. For orientation: Cmax means the peak of the concentration-time curve. As usually defined, the Papp A→B is how fast a substance crosses the layer from the apical side. Take `Cc1ccc(N2CCN(C(=O)[C@@H]3CN(C4CCOCC4)C[C@H]3c3ccc(Cl)cc3)CC2)c([C@@H](NC(=O)CCN(C)C)C(C)C)c1` (stereo in doubt; 13b-1): the EC50 in data set [1] is 3.8 nM. Further, the concentration at 4 h in data set [2] turned out to be 19 ng/g. Also, the AUC amounted to 114 ng·h/mL in [3] and 307 ng·h/mL in data set [4]. In [5], this compound had a half-life of 7.1 h. Also, in data set [6], the bioavailability was 10%. The compound further came in with a logD in [7] of 2.6. In addition, the Kp at 4 h in data set [8] worked out at 3. Also, in data set [9], the Tmax is 2.7 h. Also, the Kp at 168 h in data set [10] was above 10. In addition, the Ki came to 800 nM in data set [11], 1 nM in data set [12] and 260 nM in data set [14]. In data set [13], this compound displayed a clearance of 129 mL/min/kg. The Ratio in [15] is given as 23. The Vd in data set [16] came out at 80 L/kg. The same compound displayed a Cmax in data set [17] of 14 ng/mL. For the same compound, in data set [18], the Papp A→B is 0.16 ×10⁻⁶ cm/s.

For the origin of these results see ChEMBL document CHEMBL1143104, “Identification and characterization of pyrrolidine diastereoisomers as potent functional agonists and antagonists of the human melanocortin-4 receptor” (Bioorg Med Chem Lett, 2008).
